# CCR6 antag: CCR6 (human) receptor antagonism; 0.49% of 340,000 active; P51684; CHO-K1 CCR6 PathHunter beta-arrestin, luminescence, CCL20-stimulated; inhibition, % at 20 µM;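 active = compounds whose inhibition of the agonist-driven luminescence signal at 20 µM reaches about 50%, limit read from the data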;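 note: cells stimulated with CCL20 at 14 nM final; plate controls were DMSO with CCL20 for no effect and DMSO without agonist for full effect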
# CXCR6 block: CXCR6 (human) receptor inhibition. O00574. inhibition, % at 20 µM. CHO-K1 PathHunter CXCR6 beta-arrestin, luminescence. 0.36% of 360,000 active; in the data active = inhibition above about 34%, passing the limit was not always enough;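 note: antagonist mode with CXCL16 agonist at 10 nM final; 0% = 10 nM CXCL16 with DMSO and 100% = unstimulated wells without agonist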
# APJ agonist: APJ receptor agonism; P35414; CHO-K1 APJ PathHunter beta-arrestin, luminescence; 0% DMSO wells, 100% apelin; activation, % at 20 µM; 0.11% of 330,000 active;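 active = activation more than six SD over the plate average, tested at 20 µM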;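 note: 0% = DMSO alone and 100% = apelin-13 at 10 nM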
# Target sequence (P35414 whole entry, looked up): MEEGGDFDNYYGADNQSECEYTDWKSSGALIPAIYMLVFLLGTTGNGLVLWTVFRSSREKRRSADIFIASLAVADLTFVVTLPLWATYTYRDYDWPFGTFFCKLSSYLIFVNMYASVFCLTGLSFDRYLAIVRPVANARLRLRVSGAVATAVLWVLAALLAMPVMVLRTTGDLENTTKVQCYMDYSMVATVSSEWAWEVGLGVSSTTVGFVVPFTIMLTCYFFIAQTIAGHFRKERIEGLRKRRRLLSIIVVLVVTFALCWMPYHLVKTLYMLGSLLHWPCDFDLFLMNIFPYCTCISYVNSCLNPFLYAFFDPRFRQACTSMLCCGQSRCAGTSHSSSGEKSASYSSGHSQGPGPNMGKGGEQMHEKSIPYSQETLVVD
#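 Test system – PathHunter CHO-K1 APJ (AGTRL-1) beta-arrestin reporter cells · Input – 1000 cells/well · Compound – single test compound dose, 20 µM final, 1% DMSO · Times – compound stimulation 90 min at 25 °C, detection 60 min · Technique – beta-gal luminescence · Read-out basis – APJ–arrestin association signal · Control set – negative DMSO alone, positive Apelin-13 at 10 nM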
# EBI2 antag: antagonists of human EBI2 receptor; P32249; EBI2 beta-arrestin recruitment, luminescence, 7a,25-OHC stimulated; 0.81% of 360,000 active; inhibition, % at 5 µM; in the data active = inhibition above about 38%;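 note: enzyme fragment complementation signal reports receptor beta-arrestin coupling in cells; 0% = agonist plus DMSO wells and 100% = wells without agonist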
# B2AR ag: human beta-2 adrenergic receptor agonism by FAP | AID 504454 | response, % (concentration not given with the values) | Am2.2-beta2AR cells, FAP receptor internalization, flow cytometry | 0.43% of 340,000 active;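 active = response above a set limit, near 3 SD of response in nonfluorescent compounds, cut at about 42% in these data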
# APJ antag: antagonists of human APJ apelin receptor | P35414 | CHO-K1 APJ beta-arrestin complementation, luminescence | inhibition, % at 20 µM | 0.32% of 330,000 active;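 active = inhibition above about 40% at 20 µM, limit read from the data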;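 note: cells challenged with 10 nM apelin-13 agonist together with compound; plate controls were apelin-13 plus DMSO wells for no effect and DMSO wells lacking apelin-13 for full effect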
# An asterisk follows results filed as active; . = no result given. An excerpt weighted towards active compounds, which were near 1.8% of everything screened.
SMILES,CCR6 antag,CXCR6 block,APJ agonist,EBI2 antag,B2AR ag,APJ antag
O=S(=O)(/C=C/c1ccccc1)NCc1ccccc1Cl,12.4,-3.4,-1.7,1.8,66.7*,-27.5
Cc1nc2ccccc2c2oc(C(=O)N3CCN(C(=O)c4ccco4)CC3)cc12,11.3,-1.5,-3.8,5.6,-15.6,3.3
CCc1cc2c(COC(=O)c3cccc(S(C)(=O)=O)c3)cc(=O)oc2cc1O,9.3,18.6,-2.2,2.1,61.1*,7.3
Cc1cc(C)cc(OCC(O)CN2CCC(CN3C(=O)c4cccc5cccc(c45)C3=O)CC2)c1 (centres undefined),9.6,2.8,-3.1,7.6,11.7,-6.0
Nc1nc(Cn2nnc(-c3ccccc3Cl)n2)nc(N2CCOCC2)n1,8.7,-0.7,-1.0,-15.7,-3.0,-16.7
Cn1cnnc1SCC(=O)Nc1ccc(OC(F)F)cc1,7.7,-7.9,-0.7,2.5,-3.3,-10.7
Nc1nn2c(-c3ccccc3)cc(=O)[nH]c2c1N=Nc1ccc(Br)cc1,42.6,41.4*,.,6.7,-2.4,.
Cc1cccc(N2CCN(C(=O)c3cc4cc(F)ccc4[nH]3)CC2)c1C,-1.2,13.5,-2.0,91.7*,-16.9,-5.1
CC(=O)N1CCc2cc(S(=O)(=O)C(C)CC(=O)NCc3ccco3)ccc21 (centres undefined),.,2.7,.,-10.8,.,.
O=C(Cc1ccccc1)OCC(=O)c1cccc([N+](=O)[O-])c1,33.7,24.7,-8.2,9.5,-10.9,-7.0
O=C(COC(=O)/C=C/c1cccc([N+](=O)[O-])c1)NCc1ccc2c(c1)OCO2,-5.4,3.8,-3.1,-0.8,5.9,16.8
CC(C)C[C@@H](CN1CCCC1CN1C(=S)NC[C@@H]1Cc1ccc(O)cc1)N1C[C@H](Cc2ccc(O)cc2)N(CCc2ccccc2)C1=S (some centres undefined),-5.2,15.7,.,27.6,21.9,.
CCOC(=O)N1CCC(NC(=O)c2cc(-c3ccc(F)cc3)[nH]c2C)CC1,4.2,-4.7,1.4,28.8,-1.9,5.1
O=C(C=Cc1ccccc1)c1ccc([N+](=O)[O-])cc1,-0.9,0.6,.,6.7,-4.2,.
Cc1cc(N)c2cc(NC(=O)/C=C/c3ccccc3Cl)ccc2n1,10.0,12.4,6.2,-7.3,73.2*,-30.3
CCc1cc(SC#N)cc(C)c1NC(=O)CCl,-8.0,-6.3,0.1,-9.4,47.2*,23.0
COc1ccccc1/C=C/C(=O)/C=C/c1ccccc1O,30.1,14.3,.,43.9*,23.2,.
c1ccc(CN2CCC3CC2c2c3cccc2N2CCOCC2)cc1 (centres undefined),.,-0.8,.,-6.7,.,.
COc1cccc(/C=N/Nc2nc3ccccc3n3cnnc23)c1O,-13.4,-9.0,-0.1,-5.4,108.9*,-27.4
CC1CCN(Cc2c(C(=O)N/N=C/c3cc(Cl)ccc3O)nnn2-c2nonc2N)CC1,50.5*,4.8,0.5,-15.1,9.9,8.4
COc1cc(/C=C/C=C2/CC/C(=C/C=C/c3ccc(O)c(OC)c3)C2=O)ccc1O,42.4,11.6,.,-7.1,-418.1,.
COc1ccc(OC)c2sc(N(CCCN(C)C)C(=O)CCS(=O)(=O)c3ccccc3)nc12,70.4*,61.5*,-0.3,54.0*,33.8,39.5
CN1CCN(c2ccccc2NC(=O)c2ccc(-c3cccc(Cl)c3)o2)CC1,54.7*,-10.1,-5.1,19.0,14.1,10.6
Cc1cccc(NC(=O)COc2cccc3c2CCN(C)C3=O)c1C,2.2,-0.1,-2.3,-5.0,-7.9,-13.9
O=C1CC(C(=O)Nc2ccc(Cl)cc2[N+](=O)[O-])C2(CCCCC2)O1 (centres undefined),56.7*,-7.6,4.2,-9.0,-0.2,-11.8
COc1ccc(OCC(=O)Nc2cc(-c3nn4c(C)nnc4s3)ccc2C)cc1,-14.1,-4.0,-0.4,-3.8,69.8*,9.9
N#CCN1CCN(CC(=O)Nc2ccc(OCc3ccccc3)cc2)CC1,-2.2,-1.4,1.5,-4.5,42.1*,0.8
O=[N+]([O-])c1cc(Cl)cc(/C=N/NC(=S)Nc2ccc(S(=O)(=O)N3CCOCC3)cc2)c1O,59.9*,34.8,-6.8,10.4,18.2,32.9
CCOC(=O)COc1ccc2nsnc2c1,-9.2,0.2,4.8,-0.8,1.3,-27.6
COc1ccc(C(=O)O/N=C2\C(=O)N(C)c3ccccc32)cc1,59.4*,26.7,-2.3,40.4,5.7,17.4

# Source: PubChem BioAssay (several laboratories)
